{"source": "ChEMBL document CHEMBL4004799", "about": "“Octaminomycins A and B, Cyclic Octadepsipeptides Active against Plasmodium falciparum” (J Nat Prod, 2017)", "key": {"[1]": {"test_system": "Aspergillus fumigatus", "experiment": "Antimicrobial activity against Aspergillus fumigatus Af293 up to 30 uM after 48 hrs by broth microdilution assay", "type": "functional"}, "[2]": {"test_system": "Pyricularia oryzae", "experiment": "Antimicrobial activity against Pyricularia oryzae kita-1 up to 30 uM after 48 hrs by broth microdilution assay", "type": "functional"}, "[3]": {"experiment": "Cytotoxicity against temperature-sensitive mouse FT210 cells after 48 hrs by WST-8 assay", "type": "cell-based", "conditions": "FT210, 48 h", "outline": "(§1)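 Cells were seeded in 96-well plates and exposed to compounds for 48 h. HL-60 cells were grown at 37 °C in RPMI-1640 with 10% FBS. tsFT210 cells, a mouse FM3A cdc2 temperature-sensitive mutant, were grown at 32 °C in RPMI-1640 with 5% calf serum. WST-8 was added at 1/10 volume for 1 h, and growth was read as absorbance at 450 nm.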"}, "[4]": {"test_system": "Plasmodium falciparum", "experiment": "Antimalarial activity against chloroquine-resistant Plasmodium falciparum Dd2", "type": "functional", "outline": "(§2)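 P. falciparum strains maintained at 37 °C under 5.0% CO2 in human erythrocytes (3% hematocrit), RPMI1640 with 10% human plasma; assay run per an earlier published method; IC50 in μM.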"}, "[5]": {"test_system": "NRK", "experiment": "Cytotoxicity against rat NRK cells infected with temperature-sensitive mutant of Rous sarcoma virus after 48 hrs by WST-8 assay", "type": "cell-based", "outline": "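Rat kidney cells infected with ts25 (T-class Rous sarcoma virus Prague mutant) grown at permissive 32 °C in MEM + 10% calf serum; […] cells/well seeded, compounds applied 48 h; WST-8 (1/10 volume) added for 1 h, growth read as absorbance at 450 nm.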"}, "[6]": {"test_system": "Candida albicans", "experiment": "Antimicrobial activity against Candida albicans JCM1542 up to 30 uM after 24 hrs by broth microdilution assay", "type": "functional"}, "[7]": {"test_system": "HeLa", "experiment": "Cytotoxicity against human HeLa cells after 48 hrs by WST-8 assay", "type": "cell-based"}, "[8]": {"test_system": "HL-60", "experiment": "Cytotoxicity against human HL60 cells after 48 hrs by WST-8 assay", "type": "cell-based", "conditions": "HL-60, 48 h", "outline": "as §1"}, "[9]": {"test_system": "Staphylococcus aureus", "experiment": "Antimicrobial activity against Staphylococcus aureus 209 up to 30 uM after 24 hrs by broth microdilution assay", "type": "functional"}, "[10]": {"test_system": "Plasmodium falciparum", "experiment": "Antimalarial activity against chloroquine-sensitive Plasmodium falciparum 3D7", "type": "functional", "outline": "as §2"}, "[11]": {"test_system": "Escherichia coli", "experiment": "Antimicrobial activity against Escherichia coli HO141 up to 30 uM after 24 hrs by broth microdilution assay", "type": "functional"}, "[12]": {"test_system": "Plasmodium falciparum", "experiment": "Antimalarial activity against chloroquine-resistant Plasmodium falciparum K1", "type": "functional", "outline": "as §2"}}, "note": "The source made the active and inactive calls. The rule behind the calls is not given here. Where a SMILES comes first, the peptide text is derived from it. Bridges are numbered along the chain shown (N, C = ends). [ ]: non-standard residue; d: D form. The star is where a group is joined. NMeY = CN[C@@H](Cc1ccc(O)cc1)C(=O)O; Propionyl = CCC(=O)*"}
{"compound": "CC(=O)N[C@@H]1C(=O)N[C@@H](Cc2ccccc2)C(=O)N[C@H](CC(C)C)C(=O)N[C@@H](C(C)C)C(=O)N2CCC[C@H]2C(=O)N[C@@H](CC(C)C)C(=O)N(C)[C@@H](Cc2ccc(O)cc2)C(=O)N2CCC[C@H]2C(=O)O[C@@H]1C", "note": "(Ac-TF[dL]VPL[NMeY]P; ester 1-C)", "values": [{"measurement": "Activity", "setting": "[1]", "result": "inactive"}, {"measurement": "Activity", "setting": "[2]", "result": "inactive"}, {"measurement": "IC50", "setting": "[3]", "result": "> 30000", "unit": "nM"}, {"measurement": "IC50", "setting": "[4]", "result": 1100, "unit": "nM"}, {"measurement": "IC50", "setting": "[5]", "result": "> 30000", "unit": "nM"}, {"measurement": "Activity", "setting": "[6]", "result": "inactive"}, {"measurement": "IC50", "setting": "[7]", "result": "> 30000", "unit": "nM"}, {"measurement": "IC50", "setting": "[8]", "result": "> 30000", "unit": "nM"}, {"measurement": "Activity", "setting": "[9]", "result": "inactive"}, {"measurement": "IC50", "setting": "[10]", "result": 1500, "unit": "nM"}, {"measurement": "Activity", "setting": "[11]", "result": "inactive"}, {"measurement": "IC50", "setting": "[12]", "result": 830, "unit": "nM"}]}
{"compound": "CCC(=O)N[C@@H]1C(=O)N[C@@H](Cc2ccccc2)C(=O)N[C@H](CC(C)C)C(=O)N[C@@H](C(C)C)C(=O)N2CCC[C@H]2C(=O)N[C@@H](CC(C)C)C(=O)N(C)[C@@H](Cc2ccc(O)cc2)C(=O)N2CCC[C@H]2C(=O)O[C@@H]1C", "note": "(Propionyl-TF[dL]VPL[NMeY]P; ester 1-C)", "values": [{"measurement": "Activity", "setting": "[1]", "result": "inactive"}, {"measurement": "Activity", "setting": "[2]", "result": "inactive"}, {"measurement": "IC50", "setting": "[3]", "result": "> 30000", "unit": "nM"}, {"measurement": "IC50", "setting": "[4]", "result": 1600, "unit": "nM"}, {"measurement": "IC50", "setting": "[5]", "result": "> 30000", "unit": "nM"}, {"measurement": "Activity", "setting": "[6]", "result": "inactive"}, {"measurement": "IC50", "setting": "[7]", "result": "> 30000", "unit": "nM"}, {"measurement": "IC50", "setting": "[8]", "result": "> 30000", "unit": "nM"}, {"measurement": "Activity", "setting": "[9]", "result": "inactive"}, {"measurement": "IC50", "setting": "[10]", "result": 1500, "unit": "nM"}, {"measurement": "Activity", "setting": "[11]", "result": "inactive"}, {"measurement": "IC50", "setting": "[12]", "result": 1300, "unit": "nM"}]}
